As a reminder, the IC50 is the concentration that inhibits the measured activity by half.

Series [1] relates to MIA PaCa-2 cells. Put plainly: In vitro cytotoxicity. The following applies: 72 h incubation, MTS, Dox equiv. concentration, n = 3 (Figure 2F). It counts as cell-based, human. The essentials:
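MIA PaCa-2 cells grown in DMEM with 10% FBS and 2.5% horse serum, seeded at 5000 cells/well and left overnight. Exposed for 72 h, in triplicate, to 3-fold serial dilutions in medium, with cell-free wells for background correction. MTS added for 3 h at 37 °C, then A490 read. Viability relative to buffer-treated cells; IC50 as Dox equiv. by logistic nonlinear regression.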

Series [2] has as its system C26 murine colon carcinoma cells. Description: In vitro cytotoxicity. It counts as cell-based.
The conditions of series [3]: mouse, iv.
Series [4] is described as follows: Intravenous pharmacokinetics in healthy BALB/c mice.
For series [5], the system named is STS. The following applies: ref NCT01514188; cited from earlier work.
For series [6], the system named is advanced soft tissue sarcomas. The following applies: cited from earlier work.
For series [7] the following is noted: cited from earlier work.
Series [8] concerns C26 tumors. Put plainly: Tumor regression, syngeneic C26 colon carcinoma. The series is classed as in vivo, BALB/c mice. Particulars: single i.v. dose.
For series [9], the system named is MIA PaCa-2 tumors. Put plainly: Tumor regression, MIA PaCa-2 pancreatic xenograft. The series is classed as in vivo, nude BALB/c mice. The following applies: 20 mg Dox equiv. kg^−1 BW.

“And” between values parts separate entries of the source, which are not always exact repeats. Equal entries are not always repeated. Bounds are passed on as bounds.

On to `COc1cccc2c1C(=O)c1c(O)c3c(c(O)c1C2=O)C[C@@](O)(C(=O)CO)C[C@@H]3O[C@H]1C[C@H](N)[C@H](O)[C@H](C)O1` [free Dox, doxorubicin], for which the IC50 in [1] is 40 nM; in series [2] (72 h, in the absence of MSA and ABD, n = 3 (Figure 2H)), 230 nM; in [2] (72 h, in the presence of ABD (0.5 × 10^−3 M in medium), n = 3 (Figure 2H)) it was 160 nM; in series [2] (72 h, in the presence of MSA (equimolar), n = 3 (Figure 2H)), 220 nM; in series [2] (72 h incubation, MTS, Dox equiv. concentration, n = 3 (Figure 2F)) it was 510 nM and 500 nM. Moreover, in series [2] (C26 cells, 72 h), the “Change of cytotoxicity in the presence of either MSA or ABD” value is “No difference was observed”. The “In vivo elimination half-life” value in series [3] was “on the order of minutes”. Further, the “Concentration in blood 15 min after i.v. injection, of the initial concentration” value in series [4] (i.v. 5 mg per kg BW, 15 min) is listed as “less than 2%”.
In the case of `COc1cccc2c1C(=O)c1c(O)c3c(c(O)c1C2=O)C[C@@](O)(/C(CO)=N/NC(=O)CCCCCN1C(=O)C=CC1=O)C[C@@H]3O[C@H]1C[C@H](N)[C@H](O)[C@H](C)O1` [AlDox, Aldoxorubicin], in [5], the “Cardiotoxicity in the AlDox arm” value was “no evidence of cardiotoxicity”; the “Overall survival, AlDox versus free Dox arms” value was “not considerably different”; the “PFS in the AlDox arm” value is reported as “superior PFS”. In [6], the Cardiotoxicity entry is “minimal cardiotoxicity” and the “Progression-free survival compared to the standard of care regimen” value is listed as “superior progression-free survival”. For the same compound, in series [7] (aqueous solutions), the “Concentration at which an acidic pH is required for solubility” value is recorded as at least 0.5 mg Dox equiv. mL^−1. Also, in [7] (requires an acidic pH for solubility in aqueous solutions), the “Solubility at physiological pH” value is “poor solubility”. In addition, in series [8] (20 mg Dox equiv. kg^−1 BW), the “Mice that did not survive over the 100-day course of study” value came out at 89%. Further, the “Tumor response at 20 mg Dox equiv. kg^−1 BW” value in [8] (without recurrence of the primary tumor in any mice, 100 days) is “complete eradication of C26 tumors”. In addition, the “Tumor recurrence in tumor-eradicated mice by day 50” value in series [9] is “tumors recurred in all of the tumor-eradicated mice”. Besides, the “Mice with complete tumor disappearance by day 15” value in [9] (single i.v. dose) is reported as 50%. The “Plasma concentration 15 min after i.v. injection, fold lower than ABD–Dox” value in [4] (i.v. 5 mg Dox equiv. per kg BW, 15 min) is listed as “approximately 2 fold”. Also, the Area under curve in series [4] (i.v. 5 mg Dox equiv. per kg BW, plasma, two-compartment model, mean ± SD) was 801.2 ± 23.7 × 10^−6 M h.
